Laboratory results: ChEMBL document CHEMBL3124852, “Synthesis and evaluation of (-)-Massoialactone and analogues as potential anticancer and anti-inflammatory agents” (Eur J Med Chem, 2014)
Converted amounts (≈) assume the structure as drawn.

Key:
[1] = Cytotoxicity against LPS-stimulated Balb/c mouse peritoneal macrophages assessed as cell viability at 25 ug/ml after 24 hrs by MTT assay relative to control; type: cell-based, Peritoneal macrophage cell; conditions: read-out: Activity
How it was run: (§1)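 Adherent thioglycollate-elicited Balb/c peritoneal macrophages exposed 24 h to compound (3.1–25.0 µg/mL) and/or LPS (1 µg/mL), then MTT (5 mg/mL stock) added for 4 h; formazan dissolved in DMSO, absorbance 550 nm. Cell death % = (1 − A_test/A_control) × 100. Quadruplicate wells, three independent experiments; mean ± SD.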

[2] = tested on: MCF7; experiment: Cytotoxicity against human MCF7 cells after 72 hrs by MTT assay; type: functional, cell-based; conditions: MCF7, 72 h
[3] = tested on: HL-60; experiment: Cytotoxicity against human HL60 cells after 72 hrs by MTT assay; type: functional, cell-based; conditions: HL-60, 72 h
How it was run: (§2)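 Tumour cells plated at 10⁵ cells/mL (adherent) or 3 × 10⁵ cells/mL (leukaemias) in medium with fetal bovine serum, 2 mM glutamine, penicillin/streptomycin, 37 °C, 5% CO₂. Compounds ([…], 0.1% DMSO) added for 72 h; MTT (5 mg/mL stock) added at 69 h, formazan dissolved in DMSO after 3 h, read at 595 nm. IC50 with 95% CI from nonlinear regression, two experiments.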

[4] = Cytotoxicity against LPS-stimulated Balb/c mouse peritoneal macrophages assessed as cell viability after 24 hrs by MTT assay; type: cell-based; conditions: peritoneal macrophage cell; how it was run: as §1
[5] = Cytotoxicity against LPS-stimulated Balb/c mouse peritoneal macrophages assessed as cell viability at 3.1 ug/ml after 24 hrs by MTT assay relative to control; type: cell-based, Peritoneal macrophage cell; conditions: read-out: Activity; how it was run: as §1
[6] = Cytotoxicity against LPS-stimulated Balb/c mouse peritoneal macrophages assessed as cell viability at 12.5 ug/ml after 24 hrs by MTT assay relative to control; type: cell-based, Peritoneal macrophage cell; conditions: read-out: Activity; how it was run: as §1
[7] = tested on: HT-29; experiment: Cytotoxicity against human HT-29 cells after 72 hrs by MTT assay; type: functional, cell-based; conditions: HT-29, 72 h; how it was run: as §2
[8] = tested on: K562; experiment: Cytotoxicity against human K562 cells after 72 hrs by MTT assay; type: functional, cell-based; conditions: K562, 72 h; how it was run: as §2
[9] = Cytotoxicity against LPS-stimulated Balb/c mouse peritoneal macrophages assessed as cell viability at 6.2 ug/ml after 24 hrs by MTT assay relative to control; type: cell-based, Peritoneal macrophage cell; conditions: read-out: Activity; how it was run: as §1
[10] = tested on: NCI-H292; experiment: Cytotoxicity against human NCI-H292 cells after 72 hrs by MTT assay; type: functional, cell-based; conditions: NCI-H292, 72 h; how it was run: as §2
[11] = Antiinflammatory activity in Balb/c mouse peritoneal macrophages assessed as reduction in LPS-induced nitric oxide production at 3.1 ug/ml after 24 hrs by Griess method relative to control; type: functional, Peritoneal macrophage cell
How it was run: (§3)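 Thioglycollate-elicited (2.5 mL 3%, i.p., 72 h) peritoneal cells from Balb/c mice, viability checked by trypan blue, cultured at 5 × 10⁶ cells/mL in RPMI-1640 + 10% FBS; non-adherent cells removed after 2 h at 37 °C, 5% CO₂. Adherent macrophages treated with compound plus LPS (1 µg/mL) 24 h; supernatant collected. Mean ± SD of three independent experiments; ANOVA with Newman-Keuls versus medium-only cells.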

[12] = Antiinflammatory activity in Balb/c mouse peritoneal macrophages assessed as reduction in LPS-induced TNF-alpha production at 3.1 ug/ml after 24 hrs by ELISA relative to control; type: functional, Peritoneal macrophage cell; how it was run: as §3

Row | Structure (SMILES) | viability at 24 h, 25 ug/ml [1] | IC50 [2] | IC50 [3] | Activity [4] | viability at 24 h, 3.1 ug/ml [5] | viability at 24 h, 12.5 ug/ml [6] | IC50 [7] | IC50 [8] | viability at 24 h, 6.2 ug/ml [9] | IC50 [10] | Activity [11] | Activity [12]
1 | O=C1C=CCC(c2ccccc2)O1 (configuration not stated) | 7.4% | 22.9 µg/mL (≈ 131 µM) | 13.2 µg/mL (≈ 75.8 µM) | Dose-dependent effect | 34.5% | 1% | 10.9 µg/mL (≈ 62.6 µM) | 8.9 µg/mL (≈ 51.1 µM) | 30.9% | 9.1 µg/mL (≈ 52.2 µM) | – | –
2 | O=C1C=CCC(COc2ccccc2)O1 (configuration not stated) | 0% | 22.5 µg/mL (≈ 110 µM) | 5.4 µg/mL (≈ 26.4 µM) | Dose-dependent effect | 93% | 0% | 4.4 µg/mL (≈ 21.5 µM) | 2.9 µg/mL (≈ 14.2 µM) | 47.3% | 0.8 µg/mL (≈ 3.92 µM) | 5.2 µM | 112.4 pg/mL
3 | C=CCCC1CC=CC(=O)O1 (configuration not stated) | 2.5% | > 100 µg/mL | – | Dose-dependent effect | 57% | 19.7% | > 100 µg/mL | – | 45.4% | > 100 µg/mL | – | –
4 | C=CCOCC1CC=CC(=O)O1 (configuration not stated) | 7.7% | 44.6 µg/mL (≈ 265 µM) | 25.5 µg/mL (≈ 152 µM) | Dose-dependent effect | 100% | 51.1% | 18.4 µg/mL (≈ 109 µM) | 50 µg/mL (≈ 297 µM) | 77.2% | 16.6 µg/mL (≈ 98.7 µM) | 2.7 µM | 210 pg/mL
5 | CCCCC[C@@H]1CC=CC(=O)O1 | – | 60 µg/mL (≈ 357 µM) | 16 µg/mL (≈ 95.1 µM) | – | – | – | 22.6 µg/mL (≈ 134 µM) | 20.2 µg/mL (≈ 120 µM) | – | 11.3 µg/mL (≈ 67.2 µM) | – | –
6 | CCC1CC=CC(=O)O1 (configuration not stated) | – | > 100 µg/mL | – | – | – | – | > 100 µg/mL | – | – | > 100 µg/mL | – | –
7 | COc1cccc2c1C(=O)c1c(O)c3c(c(O)c1C2=O)C[C@@](O)(C(=O)CO)C[C@@H]3O[C@H]1C[C@H](N)[C@H](O)[C@H](C)O1 [DOXORUBICIN] | – | – | – | – | – | – | – | 0.26 µg/mL (≈ 0.478 µM) | – | 0.02 µg/mL (≈ 0.0368 µM) | – | –
